Bioassay records from PubChem.
Compounds with a hit are over-represented: about 9.6% of the library has one in this group of screens.
TNAP inh hiacc = human TNAP enzyme inhibitors, primary screen, biochemical, luminescent, high phosphate acceptor level, uHTS | purified TNAP, CDP-star luminescence, 1 M DEA | hit rate 0.03% among 200,000 | AID 1135, 2008 | Alkaline phosphatase, tissue-nonspecific isozyme (Homo sapiens), P05186 | inhibition, % at 20 µM;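 active means over 50% inhibition of tissue-nonspecific alkaline phosphatase at 20 µM in the single-dose screen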;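 further: plate controls were DMSO wells for no effect and EDTA-quenched wells as full inhibition for full effect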
Target sequence (P05186 whole entry, looked up): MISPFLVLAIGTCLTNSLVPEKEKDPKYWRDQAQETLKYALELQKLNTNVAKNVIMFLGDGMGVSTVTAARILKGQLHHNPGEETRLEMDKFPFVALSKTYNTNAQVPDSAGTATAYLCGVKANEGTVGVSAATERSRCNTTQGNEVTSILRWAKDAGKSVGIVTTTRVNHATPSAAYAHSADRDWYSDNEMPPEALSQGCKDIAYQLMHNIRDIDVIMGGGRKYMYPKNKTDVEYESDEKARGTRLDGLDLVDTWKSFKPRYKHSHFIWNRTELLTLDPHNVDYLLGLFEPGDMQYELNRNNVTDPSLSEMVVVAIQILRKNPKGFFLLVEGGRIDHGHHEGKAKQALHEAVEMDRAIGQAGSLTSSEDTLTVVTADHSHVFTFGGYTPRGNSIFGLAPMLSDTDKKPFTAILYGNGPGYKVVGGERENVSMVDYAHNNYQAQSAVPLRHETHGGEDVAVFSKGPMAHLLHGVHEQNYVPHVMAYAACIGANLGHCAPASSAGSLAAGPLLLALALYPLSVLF
HCT116 PTEN-null = growth suppression of PTEN-null HCT116, primary screen, cell-based, CellTiter-Glo; hit rate 1.2% among 140,000; viability, % at 10 µM; HCT116 PTEN-null viability, 60 h; stronger effect = lower value; AID 827, 2007;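 active means viability at or below a set limit, 4 SD under the median of all tested compounds, cut at about 3.7% in these data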;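 further: PTEN knockout HCT116 line with beta catenin targeted HCT116 as companion control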
TNAP act hiacc = TNAP activators at high phosphate acceptor level, primary screen, biochemical, luminescence, uHTS | purified TNAP, CDP-star luminescence, 1 M DEA, 30 min; stronger effect = higher value; 0 = EDTA background, 1 = DMSO-only activity | activation factor at 20 µM | 200,000 tested, under 10 active | AID 1136, 2008;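 active means activation factor at least 2 at 20 µM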
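system = human TNAP | amount = enzyme diluted 1/800 final | reagent = 100 µM CDP-star substrate | signal = luminescent substrate turnover signal | dosing = one dose, 20 µM | benchmarks = EDTA negative control, DMSO positive control | measure = activation factor | timing = 30 min reaction, room temperature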
TNAP inh noacc = human TNAP enzyme inhibitors, primary screen, biochemical, luminescent, no phosphate acceptor, uHTS; Alkaline phosphatase, tissue-nonspecific isozyme (Homo sapiens), P05186; purified TNAP, CDP-star luminescence, 30 min; inhibition, % at 20 µM; hit rate 0.26% among 200,000; AID 1012, 2008;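 active means tissue-nonspecific alkaline phosphatase inhibition above about 50% at 20 µM in the single-dose screen, limit read from the data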;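 further: 0% = DMSO negative control and 100% = EDTA positive control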
bCat KO growth = primary screen for growth suppressors in beta-catenin knockout HCT116 cells (colon tumor, human); hit rate 1.5% among 140,000; AID 818, 2007; HCT116 beta-catenin knockout viability, CellTiter-Glo, 60 h; stronger effect = lower value; viability, % at 10 µM;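 active means viability at or under a set limit, the compound median less 4 SD, cut at about 6% in these data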;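 further: 0% = Hyamine 1622 control at 20 µM and 100% = untreated cell control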
L major viab = Leishmania major promastigote growth inhibition, primary screen; Leishmania major promastigotes, resazurin fluorescence viability; inhibition, % at 10 µM; hit rate 9% among 200,000; in the data active means inhibition above about 50%;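 further: promastigotes grown with compound for 44 hours at 28 °C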
* = called active by the depositor; nt = no result shown.

SMILES	TNAP inh hiacc	HCT116 PTEN-null	TNAP act hiacc	TNAP inh noacc	bCat KO growth	L major viab
COc1ccc(COc2cc(-c3cccc(OC)c3)nc3ccc(NC(=O)C(C)C)cc23)cc1	8.2	24.8	0.9	-6.5	21.1	100.1*
Cc1ccc(-n2c3nc(=O)[nH]c(=O)c-3cc3cc([N+](=O)[O-])ccc32)cc1	7.1	29.9	0.9	6.8	25.9	94.9*
Cn1c(N)c(C(=O)c2ccccc2)c(=O)n(C)c1=O	-13.9	99.9	1.1	-6.3	101.6	4.6
Cc1cc(C(=O)Nc2nc(-c3ccccn3)cs2)ccc1[N+](=O)[O-]	-4.2	nt	1	-12.1	nt	100.4*
CC(C)c1ccc2c(c1)C(c1cccs1)=NNC(c1ccncc1)=N2	-5.8	nt	1.1	-4.1	nt	43.9
CCNc1ccc(Br)cc(C(=O)/C=C/c2ccc(Cl)cc2)c1=O	5.0	4.2	0.9	11.3	7.0	83.9*
Cc1cc(OCC(=O)NCCCN(C)C)cc(C)c1Br	-6.2	65.4	1.1	-13.6	68.1	99.9*
FC(F)(F)c1cccc(NC(=S)NCC2COc3ccccc3O2)c1 (stereo not given)	-6.0	88.9	1.1	-11.6	80.4	51.4*
COC(=O)c1cc(C#N)c(N2CC(C)OC(C)C2)nc1C (stereo not given)	-3.2	nt	1	-10.7	nt	0.8
CC(C)CN1CN(Cc2ccccc2)CNC1=S	0.4	100.3	1	-9.0	97.0	-6.1
Cc1ccc(-n2c(C)nn(Cc3ccc([N+](=O)[O-])cc3)c2=O)cc1	-4.1	nt	1	-8.5	nt	-8.1
Cc1ccc(NC(=O)COc2ccccc2C(=O)NCCN(C)C)cc1	-0.5	nt	1	-4.5	nt	2.7
COc1ccc(C(=O)Nc2c(C)ccc3nsnc23)cc1[N+](=O)[O-]	-5.6	94.4	1.1	-11.2	97.1	82.6*
O=Cc1cn(CC(=O)N2CCCCC2)c2ccccc12	-1.5	93.4	1	-9.2	99.3	-4.2
COc1ccc(C2=NN(C(N)=S)C(c3ccccc3)C2)cc1 (stereo not given)	5.7	nt	0.9	1.1	nt	10.7
COc1ccc(CCNC(=O)CSc2nncs2)cc1	-3.5	105.5	1	-11.0	101.3	58.6*
O=C(Nc1nc2c(s1)CCCC2)c1ccc(S(=O)(=O)N2CCCc3ccccc32)cc1	2.9	22.6	1	-10.9	22.5	98.5*
COc1ccc(-n2nc(C(=O)Nc3ccc(OC)c(OC)c3)c3c4ccccc4n(C)c3c2=O)cc1	-5.3	3.5*	1.1	-13.0	3.7*	1.4
Cc1c(-c2cc(C(=O)O)on2)cnn1C	-3.1	nt	1	-12.6	nt	-8.8
CC1CCCN(S(=O)(=O)c2ccc(C(=O)Nc3nnc(-c4ccccc4Cl)o3)cc2)C1 (stereo not given)	-2.6	8.0	1	-3.4	13.4	100.3*
CCOC(=O)CC(NC(=O)c1cccc2c1C(=O)N(Cc1cccnc1)C2)c1ccc(OCC)c(OC)c1 (stereo not given)	-2.9	nt	1	-17.9	nt	1.0
Fc1ccc(-n2cc(-c3ccccc3)c3c(NN4CCOCC4)ncnc32)cc1	-2.7	77.5	1	15.2	70.4	97.2*
CCCCCCn1c(CN2CCCCC2CC)nc2c1c(=O)n(C)c(=O)n2C (stereo not given)	-2.8	62.5	1	-5.7	65.4	59.7*
COc1ccc(C2CC(=O)c3ccccc3O2)cc1 (stereo not given)	-2.5	63.5	1	-10.5	70.1	2.2
Cc1ccc2c(CC(=O)OCC(=O)Nc3ccc(Cl)cn3)coc2c1	-0.9	93.8	1	-13.0	98.9	50.9*
Cc1nn(CC(O)c2ccccc2)c(C)c1Br (stereo not given)	-6.6	105.4	1.1	-14.0	90.0	-1.0
CC(/C=C/c1ccco1)=N\NC(=O)COc1ccc(C)c(C)c1	-8.3	nt	1.1	-12.5	nt	-0.6
O=C(CCCCn1c(=O)c2ccccc2n(Cc2ccccc2)c1=O)NC1CCN(Cc2ccccc2)CC1	3.1	nt	1	-16.4	nt	73.1*
